Results pooled from the literature.
Compare with care: the assays were run in different laboratories.

With Cc1ccc2nc(-c3ccc(N(C)C)cc3)[nH]c2c1 the MIC was 64 µg/mL (Enterococcus faecalis; microbial growth, broth dilution; ATCC29212).
With CN(C)N1C(=O)c2ccccc2C1CB1OC(C)(C)C(C)(C)O1 (stereo not drawn) the IC50 was 238 µM (Leishmania major; parasite growth; promastigote).
For CC1=NN(CNc2ccc(C(=O)O)cc2)C(=O)C1=NNn1c(-c2ccccc2)nc2ccccc2c1=O, the MIC was 50.5 µM (Aspergillus fumigatus; microbial growth, broth dilution).
The IC50 of CCCCCCCCCCCCCCCCOP(=O)([O-])OCC[N+](C)(C)C is reported as 12.6 µM (Leishmania major; parasite growth, resazurin; 72 h, promastigote).
C[C@@H]1[C@H](O)[C@@H](C)/C=C/C=C/C=C/C=C/C=C/C=C/C=C/[C@H](O[C@@H]2O[C@H](C)[C@@H](O)[C@H](N)[C@@H]2O)C[C@@H]2O[C@](O)(C[C@@H](O)C[C@@H](O)[C@H](O)CC[C@@H](O)C[C@@H](O)CC(=O)O[C@H]1C)C[C@H](O)[C@H]2C(=O)O has an MIC of 1.35 µM (Aspergillus fumigatus; microbial growth; ATCC204305).
For COc1ccc(-c2nc3ccccc3[nH]2)cc1O, the MIC was 64 µg/mL (Enterococcus faecalis; microbial growth, broth dilution; ATCC29212).
With N=C(NCCCCCCNC(=N)NC(=N)Nc1ccc(Cl)cc1)NC(=N)Nc1ccc(Cl)cc1 the IC50 was 7.38 µM (Acanthamoeba griffini; parasite growth, resazurin; 96 h).
Cc1ccc2nc(-c3ccc(Cl)c(Cl)c3)[nH]c2c1 has an MIC of 16 µg/mL (Enterococcus faecalis; microbial growth, broth dilution; ATCC29212).
For Cc1nc2ccc(Cl)cn2c1C(=O)N1CCN(Cc2cn(-c3ccccc3)nn2)CC1, the IC50 was 192 µM (Leishmania major; parasite growth, resazurin; 72 h, promastigote).
The MIC of C=CCn1c(-c2ccc([N+](=O)[O-])cc2)nc2ccccc21 is reported as 64 µg/mL (Enterococcus faecalis; microbial growth, broth dilution; ATCC29212).
The IC50 of C[C@@H](c1ncncc1F)[C@](O)(Cn1cncn1)c1ccc(F)cc1F is reported as 0.29 µM (Acanthamoeba griffini; parasite growth, resazurin; 96 h).
For Cc1ccc2nc(-c3ccc([N+](=O)[O-])cc3)n(Cc3ccccc3Cl)c2c1, the MIC was 64 µg/mL (Enterococcus faecalis; microbial growth, broth dilution; ATCC29212).
Cc1nc2ccc(Cl)cn2c1C(=O)N1CCN(Cc2cn(-c3ccc(Br)cc3)nn2)CC1 gave an IC50 of 33.6 µM (Leishmania major; parasite growth, resazurin; 72 h, promastigote).
Cc1ccc2nc(-c3ccncc3)[nH]c2c1 has an MIC of 64 µg/mL (Enterococcus faecalis; microbial growth, broth dilution; ATCC29212).
For CC1=NN(CNc2ccccc2[N+](=O)[O-])C(=O)C1=NNn1c(-c2ccccc2)nc2ccccc2c1=O, the MIC was 50.4 µM (Aspergillus fumigatus; microbial growth, broth dilution).
For Cc1ccn2c(C(=O)N3CCN(Cc4cn(-c5ccccc5)nn4)CC3)c(C)nc2c1, the IC50 was 246 µM (Leishmania major; parasite growth, resazurin; 72 h, promastigote).
For C#CCCCCCCCCC=CCC(O)CC(O)CO (stereo not drawn), the IC50 was greater than 8 µg/mL (Aspergillus fumigatus; microbial growth, resazurin; ATCC204305).
With Cc1ccn2c(C(=O)N3CCN(Cc4cn(-c5ccc([N+](=O)[O-])cc5)nn4)CC3)c(C)nc2c1 the IC50 was greater than 500 µM (Leishmania major; parasite growth, resazurin; 72 h, promastigote).
With Cc1ccc(C)n1-c1ccc(-c2nnc(S)s2)cc1 the MIC was 1 µg/mL (Enterococcus faecalis; microbial growth, broth dilution; ATCC14506; 18 h).
For Cc1nc2ccc(Cl)cn2c1C(=O)N1CCN(Cc2cn(-c3ccc([N+](=O)[O-])cc3)nn2)CC1, the IC50 was greater than 250 µM (Leishmania major; parasite growth, resazurin; 72 h, promastigote).
For CC1(C)OB(CC2c3ccccc3C(=O)N2C2CCCCC2)OC1(C)C (stereo not drawn), the IC50 was 13.2 µM (Leishmania major; parasite growth; intracellular, amastigote).
